Assay results published in publication PMC10520345 (Current Research in Microbial Sciences, 2023).

Experiments:
CV-A16 = test: Plaque reduction assay, CV-A16; assay type: cell-based, Coxsackievirus A16; details: read-out: IC50 against CV-A16 in plaque reduction assay
In short: (§1)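 Confluent RD or Vero monolayers were infected with coxsackievirus for 1 h. The inoculum was replaced by DMEM overlay with 1.2% Avicel, 2% FBS and varying test compound concentrations. After 2–3 days, plaques were fixed with 4% formaldehyde, stained with 0.5% crystal violet and counted, and IC50 was calculated. Data are means ± SD.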

CV-A7 = test: Plaque reduction assay, CV-A7; assay type: cell-based, Coxsackievirus A7; details: read-out: IC50 against CV-A7 in plaque reduction assay
In short: as §1

CV-A6 = test: Plaque reduction assay, CV-A6; assay type: cell-based, Coxsackievirus A6; details: read-out: IC50 against CV-A6 in plaque reduction assay
In short: as §1

CV-A10 [1] = test: Plaque reduction assay, CV-A10 in RD cells; assay type: cell-based, Coxsackievirus A10; details: read-out: IC50 against CV-A10 in plaque reduction assay
In short: as §1

CV-A10 [2] = test: Plaque reduction assay, CV-A10 in Vero cells; assay type: cell-based, Coxsackievirus A10; details: read-out: IC50 against CV-A10 in plaque reduction assay
In short: as §1

- IC50 (CV-A16): 180 ± 20 nM
- IC50 (CV-A7): 210 ± 50 nM
- IC50 (CV-A6): 220 ± 20 nM
- IC50 (CV-A10 [1]): 240 ± 40 nM
- IC50 (CV-A10 [2]): 1690 ± 620 nM
SMILES: CC(C)C[C@H](NC(=O)OCc1ccccc1)C(=O)N[C@@H](CC1CCNC1=O)C(O)S(=O)(=O)O (some centres unmarked) [GC376]
